Measurements: ChEMBL document CHEMBL5634103 (Eur J Med Chem, 2023)

What was measured:
[1] = species: Homo sapiens; assay: Selectivity ratio of Ki for displacement of [125I]IABN from human D2L receptor expressed in HEK cells to Ki for displacement of [125I]IABN from human D3R expressed in HEK cells; type: cell-based
Outline: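 20 µM (+)-butaclamol defines nonspecific binding. Inhibitor over 5 log units, two points per decade, triplicates. Gamma counting. Single-site IC50 converted to Ki (Cheng–Prusoff), ≥3 experiments. Ratio is D2 Ki/D3 Ki.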

[2] = target: T1, D(3) dopamine receptor (Homo sapiens, UniProt P35462); assay: Displacement of [125I]IABN from human D3 receptor expressed in HEK cells measured after 60 mins by gamma counting method; type: cell-based
[3] = target: T2, D(2) dopamine receptor (Homo sapiens, UniProt P14416); assay: Displacement of [125I]IABN from human D2L receptor expressed in HEK cells measured after 60 mins by gamma counting method; type: cell-based
[4] = target: T1, D(3) dopamine receptor; assay: Binding affinity to human D3 receptor expressed in CHO-K1 cells assessed as inhibition of dopamine-induced beta-arrestin recruitment preincubated for 30 mins followed by dopamine addition and measured after 90 mins by pathhunter assay
[5] = target: T2, D(2) dopamine receptor; assay: Binding affinity to D2 receptor (unknown origin)

T1 sequence (P35462 whole entry): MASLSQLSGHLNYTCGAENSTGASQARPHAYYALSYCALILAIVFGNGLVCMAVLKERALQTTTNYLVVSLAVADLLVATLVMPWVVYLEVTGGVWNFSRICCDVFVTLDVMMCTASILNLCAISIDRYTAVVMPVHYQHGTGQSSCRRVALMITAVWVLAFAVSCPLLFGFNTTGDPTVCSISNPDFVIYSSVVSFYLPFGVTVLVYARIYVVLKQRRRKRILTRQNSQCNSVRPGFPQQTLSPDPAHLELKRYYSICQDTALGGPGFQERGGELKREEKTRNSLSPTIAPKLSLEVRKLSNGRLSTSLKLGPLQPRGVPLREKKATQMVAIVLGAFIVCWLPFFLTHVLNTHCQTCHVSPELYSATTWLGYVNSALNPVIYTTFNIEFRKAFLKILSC
T2 sequence (P14416 whole entry): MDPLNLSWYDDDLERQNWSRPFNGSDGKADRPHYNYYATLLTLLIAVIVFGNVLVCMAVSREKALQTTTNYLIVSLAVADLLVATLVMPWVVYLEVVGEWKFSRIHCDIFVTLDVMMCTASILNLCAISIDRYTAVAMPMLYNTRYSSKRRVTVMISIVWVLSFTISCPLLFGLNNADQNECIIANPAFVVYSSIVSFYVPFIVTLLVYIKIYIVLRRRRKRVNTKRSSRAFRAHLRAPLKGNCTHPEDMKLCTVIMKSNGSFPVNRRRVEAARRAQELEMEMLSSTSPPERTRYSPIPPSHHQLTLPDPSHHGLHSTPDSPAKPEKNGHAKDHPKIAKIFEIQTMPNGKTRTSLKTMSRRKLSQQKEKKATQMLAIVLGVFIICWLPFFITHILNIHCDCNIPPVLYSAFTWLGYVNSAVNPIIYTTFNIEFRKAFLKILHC

| Compound | Ki [2] [nM] | Ki [3] [nM] | IC50 [4] [nM] | Ki [5] [nM] | Ratio Ki [1] |
| --- | --- | --- | --- | --- | --- |
| C=CCN1C[C@H](OC(=O)Nc2ccc(-c3ccsc3)cc2)C[C@@H]1CNC(=O)c1cc(CCCF)cc(OC)c1OC | 6790 | > 41000 |  |  | > 6 |
| C=CCN1C[C@H](OCCCN)C[C@H]1CNC(=O)c1cc(CCCF)cc(OC)c1OC | 8.4 | 18.6 | 1.3 |  | 2.2 |
| C=CCN1C[C@H](OCCN)C[C@H]1CNC(=O)c1cc(CCCF)cc(OC)c1OC | 9.5 | 107 | 11 |  | 11.3 |
| C=CCN1C[C@H](OC(=O)Nc2ccc(-c3ccccn3)cc2)C[C@H]1CNC(=O)c1cc(CCCF)cc(OC)c1OC | 15.8 | 22.4 | 79.2 |  | 1.4 |
| C=CCO[C@@H]1C[C@@H](CNC(=O)c2cc(CCCF)cc(OC)c2OC)N(CC=C)C1 | 2.6 | 7.4 |  |  | 2.8 |
| CCN1C[C@H](OCCCN)C[C@H]1CNC(=O)c1cc(CCCF)cc(OC)c1OC | 1.4 | 2.9 | 3.3 |  | 2.1 |
| C=CCN1C[C@H](OC(=O)Nc2ccc(-c3ccsc3)cc2)C[C@H]1CNC(=O)c1cc(CCCF)cc(OC)c1OC | 7.7 | 28.8 | 169 |  | 3.7 |
| C=CCN1C[C@H](OC(=O)Nc2ccccc2)C[C@H]1CNC(=O)c1cc(CCCF)cc(OC)c1OC | 14.6 | 29.2 |  |  | 2 |
| C=CCN1C[C@H](OCCCO)C[C@H]1CNC(=O)c1cc(CCCF)cc(OC)c1OC | 7.3 | 14.2 |  |  | 1.9 |
| C=CCN1C[C@H](OCCO)C[C@H]1CNC(=O)c1cc(CCCF)cc(OC)c1OC | 2.4 | 8.4 |  |  | 3.5 |
| CCN1C[C@H](OC(=O)Nc2ccc(-c3ccsc3)cc2)C[C@H]1CNC(=O)c1cc(CCCF)cc(OC)c1OC | 4.3 | 16.2 | 62.7 |  | 3.8 |
| C=CCN1C[C@H](OCc2ccc(F)cc2)C[C@H]1CNC(=O)c1cc(CCCF)cc(OC)c1OC | 4.7 | 9.5 |  |  | 2 |
| C=CCN1C[C@H](OC(=O)Nc2ccoc2)C[C@H]1CNC(=O)c1cc(CCCF)cc(OC)c1OC | 15 | 8.3 |  |  | 0.6 |
| C=CCN1C[C@H](OCCCN)C[C@@H]1CNC(=O)c1cc(CCCF)cc(OC)c1OC | 1950 | 2350 |  |  | 1.2 |
| C=CCN1C[C@H](OCc2cccnc2)C[C@H]1CNC(=O)c1cc(CCCF)cc(OC)c1OC | 1.7 | 2.5 |  |  | 1.5 |
| C=CCN1CC[C@H](OCc2ccccc2)[C@H]1CNC(=O)c1cc(CCCF)cc(OC)c1OC | 2.9 | 7.3 |  |  | 2.5 |

More lines, main results first:

| Ki [2] [nM] | Ki [3] [nM] | IC50 [4] [nM] | Ki [5] [nM] | Compound | Ratio Ki [1] |
| --- | --- | --- | --- | --- | --- |
| 10.6 | 14 |  |  | C=CCN1C[C@H](OC(=O)Nc2cccc(N(C)C)c2)C[C@H]1CNC(=O)c1cc(CCCF)cc(OC)c1OC | 1.3 |
| 3.7 | 8.3 |  |  | C=CCN1C[C@H](OC(=O)Nc2cccnc2)C[C@H]1CNC(=O)c1cc(CCCF)cc(OC)c1OC | 2.2 |
| 4.2 | 13.4 | 8.1 |  | C=CCN1C[C@H](OCCCNC(=O)c2ccc(-c3ccsc3)cc2)C[C@H]1CNC(=O)c1cc(CCCF)cc(OC)c1OC | 3.2 |
| 9.5 |  |  |  | C=CCN1C[C@H](OCc2ccccc2)C[C@H]1CNC(=O)c1cc(CCCF)cc(OC)c1OC |  |
|  | 189 |  |  | C=CCN1C[C@@H](OC(=O)Nc2ccc(-c3ccsc3)cc2)C[C@@H]1CNC(=O)c1cc(CCCF)cc(OC)c1OC | 6.7 |
|  | 9690 |  |  | C=CCN1C[C@@H](OC(=O)Nc2ccc(-c3ccsc3)cc2)C[C@H]1CNC(=O)c1cc(CCCF)cc(OC)c1OC | 16.5 |
| 6.1 | 7.7 |  |  | C=CCN1C[C@H](OC(=O)Nc2ccsc2)C[C@H]1CNC(=O)c1cc(CCCF)cc(OC)c1OC | 1.3 |
| 23.7 | 32.1 |  |  | C=CCN1C[C@H](OCc2ccc(C(F)(F)F)cc2)C[C@H]1CNC(=O)c1cc(CCCF)cc(OC)c1OC | 1.4 |
| 4 | 7 |  |  | C=CCN1C[C@H](OCc2ccncc2)C[C@H]1CNC(=O)c1cc(CCCF)cc(OC)c1OC | 1.7 |
| 12.8 | 30 |  |  | C=CCN1C[C@H](OC(=O)NCCc2ccccc2)C[C@H]1CNC(=O)c1cc(CCCF)cc(OC)c1OC | 2.3 |
|  |  |  | 0.02 | C=CCN1CCC[C@H]1CNC(=O)c1cc(CCCF)cc(OC)c1OC [FALLYPRIDE] |  |
| 1.5 | 2.2 |  |  | C=CCN1C[C@H](OCCCCN)C[C@H]1CNC(=O)c1cc(CCCF)cc(OC)c1OC | 1.4 |
| 8.4 | 12.6 |  |  | C=CCN1C[C@H](OC(=O)Nc2ccccc2C)C[C@H]1CNC(=O)c1cc(CCCF)cc(OC)c1OC | 1.5 |
| 6.2 | 21.4 |  |  | C=CCN1CC[C@H](OCCCN)[C@H]1CNC(=O)c1cc(CCCF)cc(OC)c1OC | 3.5 |
| 12.5 | 18.7 |  |  | C=CCN1C[C@H](OC(=O)Nc2cc(C)ccc2OC)C[C@H]1CNC(=O)c1cc(CCCF)cc(OC)c1OC | 1.5 |
| 6.2 | 10.1 |  |  | C=CCN1C[C@H](OC(=O)NCc2ccccc2)C[C@H]1CNC(=O)c1cc(CCCF)cc(OC)c1OC | 1.6 |
| 4.1 | 10.1 |  |  | C=CCN1C[C@H](OC(=O)Nc2ccccn2)C[C@H]1CNC(=O)c1cc(CCCF)cc(OC)c1OC | 2.4 |
